Activity calls are given as the source filed them. The calls are words filed in the database; no cut-off is given here.
How the values were obtained:
[1] = Increase in glucose-stimulated insulin secretion in rat INS-1E cells at 10^-10 M after 60 mins in presence of 16.7 mM glucose; type: functional
Method in brief: (§1)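 INS-1E cells were pre-cultured 72 h, then preincubated 15 min in M-KRB (pH 7.4, 1% BSA). They were exposed for 60 min at 37 °C to test agent diluted from a 10−3 M DMSO stock to final 10−12–10−6 M in M-KRB with 16.7 mM glucose, with DMSO equalized across solutions. Insulin in the supernatant was measured by RIA (anti-insulin antibody, 125I-insulin tracer, rat insulin standard), and cell protein by Bradford. Mean ± SEM is reported against the 16.7 mM glucose control.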

[2] = Increase in glucose-stimulated insulin secretion in rat INS-1E cells at 10^-8 M after 60 mins in presence of 16.7 mM glucose; type: functional; method in brief: as §1
[3] = (§2) Increase in glucose-stimulated insulin secretion in rat INS-1E cells at 1 uM after 60 mins in presence of 16.7 mM glucose; type: functional; method in brief: as §1
[4] = Increase in glucose-stimulated insulin secretion in rat INS-1E cells at 10^-8 M after 72 hrs in presence of 16.7 mM glucose; type: functional
Method in brief: (§3)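 INS-1E cells were seeded and grown 72 h at 37 °C in growth medium containing test agent at final 10−12, 10−10 or 10−8 M, with DMSO equalized. After a 15 min preincubation in M-KRB, cells were stimulated 60 min with M-KRB at 3.3 or 16.7 mM glucose. Supernatant insulin was measured by RIA. Mean ± SEM is compared with the control at the matching glucose level.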

[5] = Increase in deoxy-D-glucose 2-[1.2-3H(N)] uptake in human Skeletal muscle cells at 10^-8 M after 72 hrs by scintillation counter relative to control; type: functional
Method in brief: (§4)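 Differentiated human skeletal muscle cells (2 weeks in differentiation medium, until multinucleated syncytia were visible) were exposed for 72 h to test agent at 10−8 to 10−12 M. Cells were then given a 15 min pulse at 37 °C in modified KRB with 0.1% BSA, 0.1 mM glucose, tritiated deoxy-D-glucose and 100 nM insulin. Uptake was stopped with washes in 50 mM glucose, cells were lysed in NaOH, and counts per min were read by scintillation and compared with untreated control.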

[6] = Increase in glucose-stimulated insulin secretion in rat INS-1E cells at 10^-10 M after 72 hrs in presence of 16.7 mM glucose; type: functional; method in brief: as §3
[7] = Increase in glucose-stimulated insulin secretion in rat INS-1E cells at 10^-8 M after 72 hrs in presence of 3.3 mM glucose; type: functional; method in brief: as §3
Homo sapiens = species: Homo sapiens; test: Effect on deoxy-D-glucose 2-[1.2-3H(N)] uptake in human Skeletal muscle cells at 10^-12 to 10^-10 M after 72 hrs by scintillation counter; type: functional; method in brief: as §4
[8] = Decrease in glucose-stimulated insulin secretion in rat INS-1E cells at 10^-12 M after 72 hrs in presence of 3.3 mM glucose; parameters: scale not given: the % may be the effect or the level left
INS-1E = test: as §2; type: functional; method in brief: as §1

Row | SMILES | Activity [1] [%] | Activity [2] [%] | Activity [3] [%] | Activity [4] [%] | Activity [5] [%] | Activity [6] [%] | Activity [7] [%] | Activity (Homo sapiens) | Activity [8] [%] | Activity (INS-1E)
1 | O=C(O)/C=C/c1ccc(O)c(O)c1 [CAFFEIC ACID] | 9 | 18 | 9 | 16 |  |  |  |  |  | 
2 | CN(CCOc1ccc(CC2SC(=O)NC2=O)cc1)c1ccccn1 (stereo not given) [ROSIGLITAZONE] |  |  |  |  | 7 |  |  |  |  | 
3 | C[C@@]12CCc3occc3[C@H]1CC[C@@]13C[C@@H](CC[C@H]12)[C@@](O)(CO)C3 [CAFESTOL] | 12 | 12 | 16 | 34 | 8 | 68 | 27 | inactive | 15 | 
4 | O=C(/C=C/c1ccc(O)c(O)c1)O[C@@H]1C[C@](O)(C(=O)O)C[C@@H](O)[C@H]1O |  |  |  |  |  |  |  |  |  | Active
